Test results reported in the array DNA melting data of Ke et al. (doi:10.1101/2024.01.08.574731).

What was measured:
[1] = folding enthalpy; higher = less favourable; fluorescence melt of hairpins on a sequencing array, two-state fit; details: sodium 0.088 M
In short: (§1)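 Library hairpins on a sequenced MiSeq flow cell carried annealed Cy3 and quencher oligos, and their Cy3 fluorescence was imaged in 50 mM Na-HEPES pH 8.0 with 25 mM NaCl, in 2.5 °C steps up to 60 °C. Signals were normalised to Cy3 before quenching and to control constructs. Melting temperature and folding enthalpy were obtained from bootstrapped two-state fits, combined by inverse-variance weighting across four replicates, and the fitted temperatures were then raised by 9.35 °C to match UV melts.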

[2] = melting temperature; fluorescence melt of hairpins on a sequencing array, two-state fit, raised by 9.35 °C to match UV melts; details: sodium 0.088 M
In short: as §1

Row | Sequence | folding enthalpy [1] [kcal/mol] | Tm [2] [°C]
1 | GATCCCATGGGGGATC ((((((....)))))) | -32.4 | 60.1
2 | GATCCCCAAGGGATC ((((((...)))))) | -30.9 | 58.9
3 | GATCCCCACTGGGATC ((((((....)))))) | -35.3 | 62.2
4 | GATCCCCAGGGGGATC ((((((....)))))) | -29 | 65.5
5 | GATCCCCCATGGGATC ((((((....)))))) | -36.5 | 59.9
6 | GATCCCCCCGGGATC ((((((...)))))) | -33.1 | 65.8
7 | GATCCCCGCGGGATC ((((((...)))))) | -34.5 | 65.9
8 | GATCCCCTAAGGGATC ((((((....)))))) | -39.1 | 63.2
9 | GATCCCCTACGGGATC ((((((....)))))) | -35.3 | 61.9
10 | GATCCCCTATGGGATC ((((((....)))))) | -36.9 | 60.8
11 | GATCCCCTCAGGGATC ((((((....)))))) | -41.7 | 66
12 | GATCCCCTCGGGATC ((((((...)))))) | -35.6 | 61.4
13 | GATCCCGAAAGGGAAATC ((((((....)))..))) | -12.1 | 35.1
14 | GATCCCGAAAGGGAATC ((((((....))).))) | -14.5 | 49.6
15 | GATCCCGAAAGGGATATC ((((((....)))..))) | -15.6 | 52
16 | GATCCCGAAAGGGGAATC ((((((....)))..))) | -12.3 | 36.1
17 | GATCCCGAAAGGGGGATC ((((((....)))..))) | -20.1 | 51
18 | GATCCCGACGGGGATC ((((((....)))))) | -27.8 | 65.8
19 | GATCCCGACTGGGATC ((((((....)))))) | -38.5 | 65.8
20 | GATCCCGCTGGGATC ((((((...)))))) | -37.4 | 63.2
21 | GATCCCGGAAACGAGATC ((((.((....)).)))) | -29.6 | 41.7
22 | GATCCCGGAAACGGAATC (((.(((....))).))) | -24.7 | 40.1
23 | GATCCCGGAGGGGATC ((((((....)))))) | -19.4 | 65.8
24 | GATCCCGGTGGGATC ((((((...)))))) | -29.6 | 65.7

Row | Sequence | folding enthalpy [1] [kcal/mol] | Tm [2] [°C]
25 | GATCCCGTTGGGATC ((((((...)))))) | -31.5 | 64.4
26 | GATCCCGTTTGGGATC ((((((....)))))) | -43.4 | 63.6
27 | GATCCCTACCGGGATC ((((((....)))))) | -32.7 | 61.9
28 | GATCCCTATTGGGATC ((((((....)))))) | -43.1 | 62.8
29 | GATCCCTCACGGGATC ((((((....)))))) | -39.5 | 59
30 | GATCCCTCTAGGGATC ((((((....)))))) | -33.9 | 66.6
31 | GATCCCTCTGGGATC ((((((...)))))) | -31.3 | 66.6
32 | GATCCCTGCCGGGATC ((((((....)))))) | -42.8 | 60
33 | GATCCCTGGTGGGATC ((((((....)))))) | -31.1 | 58.1
34 | GATCCCTGTTGGGATC ((((((....)))))) | -42.8 | 62
35 | GATCCCTTCAGGGATC ((((((....)))))) | -31.4 | 68.3
36 | GATCCCTTCCGGGATC ((((((....)))))) | -35.3 | 59.5
37 | GATCCCTTCTGGGATC ((((((....)))))) | -39.1 | 62.5
38 | GATCCCTTGGGGATC ((((((...)))))) | -33 | 60.1
39 | GATCCGAACACGGATC ((((((....)))))) | -36.6 | 57.2
40 | GATCCGAACGCGGATC ((((((....)))))) | -39.6 | 55.1
41 | GATCCGAATGCGGATC ((((((....)))))) | -37.8 | 54.1
42 | GATCCGACCGCGGATC ((((((....)))))) | -34.6 | 56.8
43 | GATCCGACGACGGATC ((((((....)))))) | -36.6 | 56.7
44 | GATCCGAGCACGGATC ((((((....)))))) | -38.2 | 58.5
45 | GATCCGAGCGCGGATC ((((((....)))))) | -42.4 | 58.8
46 | GATCCGAGTACGGATC ((((((....)))))) | -40.8 | 58.6
47 | GATCCGATATCGGATC ((((((....)))))) | -39.9 | 59.2
48 | GATCCGATCACGGATC ((((((....)))))) | -40.6 | 59.5

Row | Sequence | folding enthalpy [1] [kcal/mol] | Tm [2] [°C]
49 | GATCCGCACCCGGATC ((((((....)))))) | -38.6 | 55.4
50 | GATCCGCCAGCGGATC ((((((....)))))) | -44.9 | 65.2
51 | GATCCGCCCCCGGATC ((((((....)))))) | -40.6 | 56.5
52 | GATCCGCCCTCGGATC ((((((....)))))) | -40.6 | 57.1
53 | GATCCGCGAAAGCGTATC (((.(((....))).))) | -18.4 | 43.4
54 | GATCCGCGACGGATC ((((((...)))))) | -39 | 57.9
55 | GATCCGGAAGCGGATC ((((((....)))))) | -33.2 | 59.8
56 | GATCCGGACCCGGATC ((((((....)))))) | -36.9 | 61.1
57 | GATCCGGAGACGGATC ((((((....)))))) | -32.9 | 63.6
58 | GATCCGGAGGCGGATC ((((((....)))))) | -33.4 | 57.8
59 | GATCCGGATGCGGATC ((((((....)))))) | -35.4 | 58.5
60 | GATCCGGATTCGGATC ((((((....)))))) | -35.7 | 59.1
61 | GATCCGGCAACGGATC ((((((....)))))) | -35 | 67.8
62 | GATCCGGCACCGGATC ((((((....)))))) | -44 | 63.8
63 | GATCCGGCCTCGGATC ((((((....)))))) | -42.1 | 58.7
64 | GATCCGGGAAACCGGACC (.(((((....))))).) | -13.2 | 44.1
65 | GATCCGGGAAACTGGGTC ((.((.(....).)).)) | -30.1 | 40
66 | GATCCGGGAACGGATC ((((((....)))))) | -33.4 | 66.1
67 | GATCCGGGAGCGGATC ((((((....)))))) | -37.4 | 61.1
68 | GATCCGGGCACGGATC ((((((....)))))) | -31.1 | 67.8
69 | GATCCGGGCCGGATC ((((((...)))))) | -46.2 | 60.3
70 | GATCCGGGGCGGATC ((((((...)))))) | -37.2 | 56
71 | GATCCGGTACCGGATC ((((((....)))))) | -43.4 | 64.5
72 | GATCCGGTCCGGATC ((((((...)))))) | -40.6 | 59.8

Row | Sequence | folding enthalpy [1] [kcal/mol] | Tm [2] [°C]
73 | GATCCGGTCGCGGATC ((((((....)))))) | -36.7 | 60.2
74 | GATCCGGTTACGGATC ((((((....)))))) | -36.9 | 68.5
75 | GATCCGGTTTCGGATC ((((((....)))))) | -44.2 | 59.5
76 | GATCCGTAACCGGATC ((((((....)))))) | -39.2 | 55.7
77 | GATCCGTAAGCGGATC ((((((....)))))) | -35.3 | 59.3
78 | GATCCGTACTCGGATC ((((((....)))))) | -37.9 | 58.7
79 | GATCCGTAGCGGATC ((((((...)))))) | -35.6 | 56
80 | GATCCGTAGGCGGATC ((((((....)))))) | -41.3 | 59.2
81 | GATCCGTAGTCGGATC ((((((....)))))) | -36 | 57
82 | GATCCGTATACGGATC ((((((....)))))) | -45.4 | 62.1
83 | GATCCGTATTCGGATC ((((((....)))))) | -39.5 | 58.7
84 | GATCCGTCAACGGATC ((((((....)))))) | -35.9 | 62
85 | GATCCGTCCTCGGATC ((((((....)))))) | -48.3 | 58
86 | GATCCGTCTCCGGATC ((((((....)))))) | -39.8 | 58.4
87 | GATCCGTCTTCGGATC ((((((....)))))) | -40 | 59.4
88 | GATCCGTGAGCGGATC ((((((....)))))) | -35.6 | 65.9
89 | GATCCGTGCACGGATC ((((((....)))))) | -40.3 | 66.5
90 | GATCCGTGTACGGATC ((((((....)))))) | -45 | 63.6
91 | GATCCGTGTGCGGATC ((((((....)))))) | -38.8 | 66.7
92 | GATCCGTGTTCGGATC ((((((....)))))) | -36.2 | 61.4
93 | GATCCGTTACGGATC ((((((...)))))) | -34.6 | 63.9
94 | GATCCGTTGACGGATC ((((((....)))))) | -39.1 | 61.8
95 | GATCCGTTGCCGGATC ((((((....)))))) | -46.8 | 58.4
